Source: ChEMBL document CHEMBL3272138, “Prostaglandins and congeners. 16. Synthesis and bronchodilator activity of dl-11-doexy-3-thiaprostaglandins” (1977)

Columns and labels:
Canis familiaris [1] = experiment: Bronchodilatory activity in anesthetized dog assessed as inhibition of pilocarpine-induced bronchospasms at 0.016 to 0.032 ug/kg administered through aerosol 15 mins post challenge measured up to 1 hr; assay type: functional, Canis lupus familiaris
Procedure, shortened: (§1)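 In anesthetized dogs, a long-lasting bronchospasm was induced by pilocarpine, 400 µg/kg injection then 4 µg/kg/min perfusion, requiring an airway resistance increase of at least 200–300% over resting. After a 15-min control period, the compound was delivered by ultrasonic aerosol. Inhibition of bronchoconstriction was followed for the 1-h experiment.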

Cavia porcellus [2] = experiment: Bronchodilator activity in iv dosed Hartley guinea pig assessed as inhibition of acetylcholine-induced bronchoconstriction administered 2 mins post acetylcholine challenge as 3 to 4 doses in 15 mins interval; assay type: functional; settings: for ED50: Cavia porcellus, Hartley, iv
Procedure, shortened: (§2)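 Guinea pigs under urethane anesthesia, gallamine-paralyzed and artificially ventilated (60 strokes/min). Bronchospasm was evoked by iv acetylcholine (40–150), histamine (5.6–22.5) or serotonin (7.5–30 μg/kg), giving a 20–50 cm water rise in tracheal pressure, every 5 min. Three or four log-spaced iv doses (esters in 10% aqueous ethanol) were given at 15-min intervals, with ≥4 animals per spasmogen. ED50 (–50% variation of the first spasm) came from a semilog regression; if never reached, ED50 > maximal dose.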

Cavia porcellus [3] = experiment: Bronchodilator activity in iv dosed Hartley guinea pig assessed as inhibition of histamine-induced bronchoconstriction administered 2 mins post histamine challenge as 3 to 4 doses in 15 mins interval; assay type: functional; procedure, shortened: as §2
Cavia porcellus [4] = experiment: Bronchodilator activity in iv dosed Hartley guinea pig assessed as inhibition of serotonin-induced bronchoconstriction administered 2 mins post serotonin challenge as 3 to 4 doses in 15 mins interval; assay type: functional; procedure, shortened: as §2
Canis familiaris [5] = experiment: Bronchodilatory activity in anesthetized dog assessed as inhibition of pilocarpine-induced bronchospasms compound administered through aerosol 15 mins post challenge measured up to 1 hr; assay type: functional; settings: Canis lupus familiaris, inhaled or nasal; procedure, shortened: as §1
Cavia porcellus [6] = experiment: Bronchodilator activity in Hartley guinea pig assessed as inhibition of histamine-induced bronchoconstriction at 3.2 mg/kg, iv administered 2 mins post histamine challenge as 3 to 4 doses in 15 mins interval; assay type: functional
Procedure, shortened: (§3)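 Urethane (1.5 g/kg ip) anesthetized, gallamine-curarized, ventilated guinea pigs. Spasms were induced by 12-s iv jugular injections every 5 min to raise tracheal pressure 20–50 cm water: acetylcholine 40–150, histamine 5.6–22.5, or serotonin 7.5–30 μg/kg. The drug was given iv over 1 min, 2 min after three stable control spasms. Salts were given as such and esters in 10% aqueous ethanol. Spasm amplitude was expressed as percent variation vs control, with ≥4 animals per spasmogen.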

Cavia porcellus [7] = experiment: Bronchodilator activity in Hartley guinea pig assessed as inhibition of serotonin-induced bronchoconstriction at 3.2 mg/kg, iv administered 2 mins post serotonin challenge as 3 to 4 doses in 15 mins interval; assay type: functional; procedure, shortened: as §3
Cavia porcellus [8] = experiment: Bronchodilator activity in Hartley guinea pig assessed as inhibition of acetylcholine-induced bronchoconstriction at 3.2 mg/kg, iv administered 2 mins post acetylcholine challenge as 3 to 4 doses in 15 mins interval; assay type: functional; procedure, shortened: as §3
Canis familiaris [9] = experiment: Bronchodilatory activity in anesthetized dog assessed as inhibition of pilocarpine-induced bronchospasms at 16 to 32 ug/kg administered through aerosol 15 mins post challenge measured up to 1 hr; assay type: functional, Canis lupus familiaris
Procedure, shortened: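 Anesthetized dogs receive a pilocarpine injection of 400 µg/kg, followed by a pilocarpine perfusion of 4 µg/kg/min, to produce a long-acting bronchospasm. Airway resistance must rise to at least 200-300% of the resting value. After a 15-min control period, compound is given by ultrasonic aerosol. Read-out is percent inhibition of the pilocarpine bronchoconstriction, followed over the 1 h experiment.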

Row | SMILES | ED50 (Cavia porcellus [2]) [mg/kg] | ED50 (Cavia porcellus [3]) [mg/kg] | ED50 (Cavia porcellus [4]) [mg/kg] | inhibition in vivo at 3.2 mg/kg (Cavia porcellus [7]) [%] | inhibition in vivo at 3.2 mg/kg (Cavia porcellus [8]) [%] | other results
1 | CCCCCC(O)/C=C/C1C(O)CC(=O)C1CCCCCCC(=O)O (stereo unspecified) |  |  |  |  |  | inhibition (INH) (Canis familiaris [1]): 70%
2 | CCCCC(C)(C)[C@H](O)/C=C/C1CCC(=O)[C@@H]1CCCCCCC(=O)O (mixture of isomers) | 0.0429 | 0.00417 | 0.0259 |  |  | 
3 | CCCCC[C@](C)(O)/C=C/C1CCC(=O)[C@@H]1CCCCCCC(=O)O (mixture of isomers) |  | 0.00424 | 0.00699 |  |  | MED50 (Cavia porcellus [2]): 0.0032 mg/kg
4 | CCCCC[C@H](O)/C=C/C1CCC(=O)[C@@H]1CCCCSCC(=O)O (mixture of isomers) | 0.00514 | 0.00507 | 0.00129 |  |  | ED50 (Canis familiaris [5]): 0.0016 mg/kg
5 | CCCCC[C@@H](O)/C=C/C1CCC(=O)[C@@H]1CCCCSCC(=O)O (mixture of isomers) |  | 0.0113 | 0.0233 |  |  | MED50 (Cavia porcellus [2]): 0.2 mg/kg
6 | CCCCC[C@](C)(O)/C=C/C1CCC(=O)[C@@H]1CCCCSCC(=O)O (mixture of isomers) | 0.0193 | 0.00185 | 0.0054 |  |  | 
7 | CCCCC(C)(C)[C@H](O)/C=C/C1CCC(=O)[C@@H]1CCCCSCC(=O)O (mixture of isomers) | 0.604 | 0.0242 | 0.0523 |  |  | 
8 | CCCCC(C)(C)[C@@H](O)/C=C/C1CCC(=O)[C@@H]1CCCCSCC(=O)O (mixture of isomers) |  | 0.324 | 0.032 |  |  | 
9 | CCCCC[C@H](O)/C=C/C1CCC(=O)[C@@H]1CCCSCC(=O)O (mixture of isomers) |  |  |  | < 50 | < 50 | inhibition in vivo at 3.2 mg/kg (Cavia porcellus [6]): < 50%
10 | CCCCC[C@](C)(O)/C=C/C1CCC(=O)[C@@H]1CCCSCC(=O)O (mixture of isomers) |  | 2.99 |  | < 50 | < 50 | 
11 | CCCCC[C@H](O)/C=C/C1CCC(=O)[C@@H]1CCCCCSCC(=O)O (mixture of isomers) |  |  |  | < 50 | < 50 | inhibition in vivo at 3.2 mg/kg (Cavia porcellus [6]): < 50%
12 | CCCCC[C@@H](O)/C=C/C1CCC(=O)[C@@H]1CCCCCSCC(=O)O (mixture of isomers) |  |  |  | < 50 | < 50 | inhibition in vivo at 3.2 mg/kg (Cavia porcellus [6]): < 50%
13 | CCCCC(C)(C)[C@H](O)/C=C/C1CCC(=O)[C@@H]1CCCCCSCC(=O)O (mixture of isomers) |  |  |  | < 50 | < 50 | inhibition in vivo at 3.2 mg/kg (Cavia porcellus [6]): < 50%
14 | CCCCC[C@H](O)/C=C/C1CCC(=O)C1CCCCCCC(=O)O (mixture of isomers) | 0.032 | 0.0034 | 0.000397 |  |  | 
15 | CC(C)NC[C@H](O)c1ccc(O)c(O)c1 [LEVISOPRENALINE] |  |  |  |  |  | inhibition (INH) (Canis familiaris [9]): 80%
